Measured values reported in ChEMBL document CHEMBL2396596, “Anthraquinone derivatives from Rumex plants and endophytic Aspergillus fumigatus and their effects on diabetic nephropathy” (Bioorg Med Chem Lett, 2013).
Calls of active or inactive are those of the source. No cut-off for these calls is given here.

What was measured:
[1] = Antidiabetic nephropathic activity in rat HBZY-1 cells assessed as inhibition of high concentration glucose-induced fibronectin production at 10 uM treated 1 hr before glucose challenge measured after 24 hrs by ELISA; type: functional, cell-based
Procedure, shortened: (§1)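 HBZY-1 rat mesangial cells (passages 3–10) were grown in DMEM with 5.6 mM glucose, 20% FCS and 10 mM HEPES. At 80% confluence they were arrested in 0.5% FCS for 24 h, then pretreated with compound for 1 h and stimulated with high glucose (25 mM) for 24 h. Supernatant IL-6, fibronectin or collagen IV was measured by sandwich ELISA, normalized to total cell protein (BCA), and compared by ANOVA.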

[2] = Antidiabetic nephropathic activity in rat HBZY-1 cells assessed as inhibition of high concentration glucose-induced collagen-4 production at 10 uM treated 1 hr before glucose challenge measured after 24 hrs by ELISA; type: functional, cell-based; procedure, shortened: as §1
[3] = Antidiabetic nephropathic activity in rat HBZY-1 cells assessed as inhibition of high concentration glucose-induced IL-6 production at 10 uM treated 1 hr before glucose challenge measured after 24 hrs by ELISA; type: functional, cell-based; procedure, shortened: as §1
[4] = Cytotoxicity against rat HBZY-1 cells assessed as cell viability at 10 uM after 48 hrs by MTT assay; type: cell-based; details: hbzy-1, 48 h
Procedure, shortened: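 Cells were seeded at 10⁴ per well and held in serum-free medium for 24 h. They were exposed to compound at 10 μM, or left without it, for 48 h. MTT (5 mg/mL stock) was added for 4 h at 37 °C, the formazan was dissolved in DMSO, and A570 was read. Values were normalized to control-medium cells.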

[5] = Antidiabetic nephropathic activity in rat HBZY-1 cells assessed as inhibition of high concentration glucose-induced IL-6 production at 35 uM treated 1 hr before glucose challenge measured after 24 hrs by ELISA; type: functional, cell-based; procedure, shortened: as §1
[6] = Antidiabetic nephropathic activity in rat HBZY-1 cells assessed as inhibition of high concentration glucose-induced IL-6 production at 88 uM treated 1 hr before glucose challenge measured after 24 hrs by ELISA; type: functional, cell-based

Cc1cc(O[C@@H]2O[C@H](CO)[C@@H](O)[C@H](O)[C@H]2O)c(C(=O)c2c(O)cccc2O)c(C(=O)O)c1
inhibition [1]: Active | inhibition [2]: Active | inhibition [3]: Active | Activity [4]: Non-toxic

Cc1cc(O)c2c(c1)[C@@](O)([C@@H]1O[C@H](CO)[C@@H](O)[C@H](O)[C@H]1O)c1cc(O)cc(O)c1C2=O
inhibition [1]: Active | inhibition [2]: Active | Activity [4]: Non-toxic

O=C(O)c1cc(O)c2c(c1)C(=O)c1cccc(O)c1C2=O
inhibition [5]: inactive | inhibition [6]: Active

CC(=O)OC[C@H]1O[C@@H](Oc2cc(O)cc3c2C(=O)c2c(O)cc(C)cc2C3=O)[C@H](O)[C@@H](O)[C@@H]1O
inhibition [3]: Active

COC(=O)c1c(OC)c(O)cc(OC)c1C(=O)c1c(O)cc(C)cc1OC [ASPERFUMIN]
inhibition [1]: Active | inhibition [2]: Active | inhibition [3]: Active | Activity [4]: Non-toxic

O=C1c2cccc(O)c2C(=O)c2c(O)cc(CO)cc21
inhibition [3]: Active

COc1cc(O)c2c(c1)[C@](O)([C@@H]1O[C@H](CO)[C@@H](O)[C@H](O)[C@H]1O)c1cc(C)cc(O)c1C2=O
inhibition [3]: Active

COc1cc(O)cc2c1C(=O)c1c(O)cc(C)cc1C2=O [QUESTIN]
inhibition [1]: Active | inhibition [2]: Active | inhibition [3]: Active | Activity [4]: Non-toxic

COc1cc(C)cc2c1C(=O)c1c(O)cc(O)cc1C2=O
inhibition [3]: Active

Cc1cc(O)c2c(c1)C(=O)c1cccc(O)c1C2=O [CHRYSOPHANOL]
inhibition [1]: Active | inhibition [2]: Active | inhibition [3]: Active | Activity [4]: Non-toxic

Cc1cc(O)c2c(c1)C(=O)c1cc(O)cc(O[C@@H]3O[C@H](CO)[C@@H](O)[C@H](O)[C@H]3O)c1C2=O
inhibition [3]: Active

COC(=O)C1=CC(=O)C=C(OC)C12Oc1cc(C)cc(OC)c1C2=O (stereo unspecified) [TRYPACIDIN]
inhibition [1]: Active | inhibition [2]: Active | inhibition [3]: Active | Activity [4]: Non-toxic

COc1cc(O)c2c(c1)C(=O)c1cc(C)cc(O)c1C2=O [PHYSCION]
inhibition [1]: Active | inhibition [2]: Active | inhibition [3]: Active | Activity [4]: Non-toxic

COc1cc(O)c2c(c1)[C@@](O)([C@@H]1O[C@H](CO)[C@@H](O)[C@H](O)[C@H]1O)c1cc(C)cc(O)c1C2=O
inhibition [1]: Active | inhibition [2]: Active | inhibition [3]: Active | Activity [4]: Non-toxic

COC(=O)c1cc(O)cc(OC)c1C(=O)c1c(O)cc(C)cc1OC
inhibition [1]: Active | inhibition [2]: Active | inhibition [3]: Active | Activity [4]: Non-toxic

Cc1cc(O)c2c(c1)C(=O)c1cc(O)cc(O)c1C2=O [EMODIN]
inhibition [1]: Active | inhibition [2]: Active | inhibition [3]: Active | Activity [4]: Non-toxic
